According to publication PMC8908367 (ACS Omega, 2022):

Legend:
[1] = Host cell toxicity in the high-content imaging assay; format: cell-based; details: mouse
[2] = system: T. cruzi CA-I/72 amastigotes; format: cell-based, Trypanosoma cruzi
Method in brief: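 Test compound in DMSO acoustically spotted into 384-well plates. C2C12 mouse […] (500/well) and CA-I/72 T. cruzi (7500/well; strain kept by weekly C2C12 coculture passage) added together, 72 h at 37 °C, 5% CO2. Fixed in 4% paraformaldehyde/PBS, DAPI 5 μg/mL 1 h, imaged at 10×. Automated host and parasite nuclei counts fitted to CC50 and EC50 curves; SI = CC50/EC50.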

trypanothione reductase = details: cited from earlier work
[3] = system: T. cruzi intracellular parasite; details: cited from earlier work

| SMILES | CC50 at 72 h [1] [nM] | SI (Selectivity Index = CC50/EC50) ([2]; CC50 C2C12 / EC50 T. cruzi CA-I/72) | EC50 ([2]; Trypanosoma cruzi, C2C12, 72 h, read-out: EC50, inhibition of T. cruzi amastigote replication) [nM] | inhibition of trypanothione reductase (trypanothione reductase) | activity against the intracellular parasite in vitro [3] |
| --- | --- | --- | --- | --- | --- |
| O=C(Cn1ccnc1[N+](=O)[O-])NCc1ccccc1 [Benznidazole] | > 50000 | >22 | 2200 ± 1.3 |  |  |
| C=C1C(=O)[C@H]2O[C@]23C[C@H]2CC(C)(C)[C@H](O)[C@H]2[C@]13C [hypnophilin] |  |  |  | potent inhibitor | showed activity |
